# From PubChem
# This is a sample that favours compounds with a hit; in the whole collection about 2.4% have one here.
# Cneo AK release = causes C. neoformans cell lysis; adenylate kinase release luminescence, 4 h; normalised: neutral wells 0, clomiphene wells 100; lysis activity, % at 15 µM; actives 0.2% (n = 360,000); AID 651654;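 active = mean lysis activity across replicates of at least 80%, whatever share of replicates individually reach that level; inactive = mean lysis activity below 80%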
#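 read-out = cell lysis signal | test system = log-phase Cryptococcus neoformans yeast cells | input = cells at 5 × 10^6 per mL | medium = fresh YPD growth medium | signal = luminescent adenylate kinase detection reagent | timing = 4 h at 37 °C static, read 1 h later | dosing = single dose | controls = Clomiphene as positive lysis control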
# INS-1E GSIS act = primary screen for activators of insulin secretion dependent on glucose, INS-1E cells, GLuc reporter luminescence | actives 0.61% (n = 370,000) | INS-1E GLuc reporter insulin secretion, 2-3 h | activation, % at 16.6 µM;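 active = lowest replicate activation of at least 40%, so every replicate reaches that level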;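 also: 0% = median of neutral control wells and 100% = median of IBMX positive control wells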
# HIV Env fusion = inhibitors of HIV Env-mediated cell fusion; HeLa-JRFL Env/CEM21 cell fusion, luciferase; inhibition, % at 12.3 µM; actives 1.1% (n = 360,000);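 active = mean replicate inhibition score of at least 50 and every replicate individually at or above 50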;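 also: 0% = plate neutral controls and 100% = maraviroc near 300 nM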
# Rtt109 Vps75 = C. albicans Rtt109 histone acetyltransferase inhibition | actives 0.16% (n = 330,000) | Q5AAJ8 | AID 540336 | inhibition, % at 34.9 µM | purified Rtt109/Vps75, ThioGlo CoA-SH fluorescence, 4 h;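 active = inhibition of at least 50% in every replicate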
# miR122 inh = miR-122 inhibition in Huh7 cells; Huh7 miR-122 Renilla luciferase sensor, 48 h; neutral wells = 0, positive control = 100; activation (reporter increase), % at 12.5 µM; actives 0.3% (n = 340,000); AID 602342;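 active = mean replicate activation score at least 90 and every replicate individually at or above 90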;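 also: higher luciferase means less miR-122 activity so hits act as miR-122 inhibitors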
# dFosB activator = mouse delta FosB homodimer activation; purified delta FosB, TAMRA-CDK5 oligo fluorescence polarization; percent of positive-control signal above neutral wells; activation, % at 25 µM; actives 0.99% (n = 340,000); AID 493131;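 active = mean activation above about 17%, with every replicate also reaching it, limit read from the data, passing the limit was not always enough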
# Target sequence (P13346 whole entry, looked up): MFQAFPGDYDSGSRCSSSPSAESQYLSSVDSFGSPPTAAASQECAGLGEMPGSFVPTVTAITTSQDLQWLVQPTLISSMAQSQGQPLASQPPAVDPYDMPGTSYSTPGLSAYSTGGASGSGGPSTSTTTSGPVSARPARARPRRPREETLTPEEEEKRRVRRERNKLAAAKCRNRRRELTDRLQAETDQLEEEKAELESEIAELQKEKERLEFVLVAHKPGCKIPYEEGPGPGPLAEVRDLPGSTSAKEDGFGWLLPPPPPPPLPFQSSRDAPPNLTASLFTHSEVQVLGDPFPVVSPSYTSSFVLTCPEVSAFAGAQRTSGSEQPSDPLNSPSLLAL
# * = called active by the depositor; u = inconclusive; x = not tested or not shown; + = active, no number; ! = not confirmed by another sample; [ ] = remark or other dose.
SMILES,Cneo AK release,INS-1E GSIS act,HIV Env fusion,Rtt109 Vps75,miR122 inh,dFosB activator
COc1ccc(NC(=O)Nc2ccc3c(c2)[C@@H]2C[C@@H](CC(=O)NCCc4ccccc4)O[C@H](CO)[C@@H]2O3)cc1,48,-12,15[16.7 µM],x,18[16.7 µM],x
CCOC(=O)CN1C(=O)C(C)(C)Oc2ccc(C(=O)Nc3ccccc3)cc21,1,x,-95,-8,159*,-4
CSc1ccc2c(c1)C(N1CCN(C)CC1)Cc1ccccc1S2 (configuration not stated),1,29,-18,19,-2,19*!
COc1ccc(NS(=O)(=O)c2cc(C)ccc2NC(=O)c2cc(C)oc2C)cc1,-3,x,x,0,404*,-17
COCc1cc(=O)n2[nH]cc(-c3ccccc3)c2n1,0,2,-29,3,15,3
CCNC(=O)N(CC)C[C@H]1N[C@@](C)(C(=O)OC)[C@H]2C(=O)N(Cc3ccccc3)C(=O)[C@@H]12,-1,29,-59,-1,-3,-10
CC(C)(C)c1ccc(C(=O)N2CCCCCC2=O)cc1,-7,x,91*,1,-6,5
CC(C)CN(C(=O)c1ccc(S(=O)(=O)N2CCCC2)cc1)C1CCS(=O)(=O)C1 (configuration not stated),x,2,x,-8,-2,-1
CNC[C@@H]1Oc2ccc(NC(C)=O)cc2C(=O)N(C)C[C@@H]1C,x,6,x,x,x,x
CCCNC(=O)N1C[C@H](O)COC[C@H]2O[C@H](CC(=O)N3CCN(C)CC3)CC[C@@H]21,118*,-3,-37[16.7 µM],x,2[16.7 µM],x
COc1ccc(S(=O)(=O)Nc2ccc3c(c2)C(=O)N([C@@H](C)CO)C[C@H](C)[C@H](CN(C)C(=O)Nc2ccccc2)OCCCC[C@@H](C)O3)cc1,3,-37,-14[16.7 µM],x,120*[16.7 µM],x
O=C(CS(=O)(=O)c1cn(CC(=O)N2CCOCC2)c2ccccc12)Nc1ccccc1,x,40*,-70,0,x,-3
CC(C)C(NS(=O)(=O)c1cccc2nsnc12)C(=O)NC1CCCCC1C (configuration not stated),-6,x,x,-2,4,-5
CCOc1ccc2nc(NCCNC(=O)Nc3cccc(C)c3)c(C#N)cc2c1,11,320*,7,-7,-2,9
C[C@@H]1CN([C@H](C)CO)C(=O)Cc2cc(NS(C)(=O)=O)ccc2O[C@@H]1CN(C)Cc1ccc(Cl)c(Cl)c1,-1,-26,4[16.7 µM],x,-5[16.7 µM],x
COC(=O)c1cc2ccccc2c(-c2c(OC)c(C(=O)OC)cc3ccccc23)c1OC,-5,x,27,11,-14,-15
CCc1ccc(NC(=O)CN2CCc3ccccc3C2)cc1,-2,x,-5,8,265*,-6
CCN(CC)C(=O)CSc1n[nH]c(=O)n1CCc1ccccc1,0,1,-7,-4,-4,-9
COc1cccc(NC2c3ccccc3C(=O)N2Cc2ccccc2Cl)c1 (configuration not stated),0,-2,36,3,x,-7
CCC(=O)N1CC2(C1)[C@H](c1ccc(-c3cccc(F)c3)cc1)[C@H](CO)N2CC1CC1,x,3,x,x,x,x
CCCC#Cc1ccc([C@@H]2[C@@H](CO)N3C(=O)CN(C(=O)c4cccc(F)c4)C[C@@H]23)cc1,x,-15,x,x,x,x
CC(C)CN(C(=O)c1ccc(S(=O)(=O)N2CCCCC2)cc1)C1CCS(=O)(=O)C1 (configuration not stated),-2,17,70*,-4,x,0
C[C@H](CO)N1C[C@H](C)[C@H](CN(C)C(=O)NC2CCCCC2)OCCCC[C@H](C)Oc2ccc(NS(=O)(=O)c3cn(C)cn3)cc2C1=O,90*,-2,20[16.7 µM],x,27[16.7 µM],x
COc1ccc(N(CC(=O)Nc2cc(C)on2)S(=O)(=O)c2cc(C)ccc2C)cc1,0,x,-20,x,232*,-10
CCCCOC(=O)C1=C(C)NC(=O)NC1c1cccc([N+](=O)[O-])c1 (configuration not stated),-2,-5,-39,5,5,-2
SMILES,Cneo AK release,INS-1E GSIS act,HIV Env fusion,Rtt109 Vps75,miR122 inh,dFosB activator
CCN1C(=O)[C@@H]2[C@@H](c3ccc(-c4ccc(Cl)c(Cl)c4)cc3)N3CCCC[C@@]3(C(=O)OC)[C@@H]2C1=O,-3,x,63*,2,-4,9
COc1ccc(CNCC(O)COc2ccc(C(C)(C)c3ccccc3)cc2)cc1 (configuration not stated),x,73*,5,26,x,7
CC(=O)N(C)C[C@@H]1Oc2ccccc2C(=O)N(C)C[C@H]1C,x,4,x,x,x,x
CC(C)c1nnc(NC(=O)CCC(=O)NCc2cccs2)s1,0,x,-140,53*,-5,-2
Nc1nc(F)nc2c1ncn2[C@@H]1O[C@H](CO)[C@@H](O)[C@@H]1O,-1,10,62*,-7,1,4
CCCCOC(=O)Cn1c(=O)n(CC(=O)OCCCC)c2ccccc21,3,-12,x,15,0,-15
CN(C)CC(=O)N[C@H]1CC[C@H](CC(=O)NCc2ccc(Cl)cc2)O[C@H]1CO,-3,-1,13[16.7 µM],x,x,x
O=C(C[C@H]1CC[C@@H](NC(=O)Nc2cc(F)ccc2F)[C@@H](CO)O1)Nc1ccccc1,-3,-27,-9[16.7 µM],x,x,x
CCCCCCC1CCC(C(=O)NC(CCSC)C(=O)NC(C(=O)OC)C(C)C)CC1 (configuration not stated),-1,x,57*,9,-5,-13
CCS(=O)(=O)N1CCC2(CC1)CN(CC1CCOCC1)[C@H](CO)c1c2c2ccc(OC)cc2n1C,x,8,x,x,x,x
CC(C)C#Cc1ccc2c(c1)O[C@H](CN(C)C(=O)c1cccc(F)c1)[C@@H](C)CN([C@H](C)CO)S2(=O)=O,2,-11,19[16.7 µM],x,33[16.7 µM],x
COC(=O)C1=C(C)N(Cc2cccc(C(F)(F)F)c2)C(=NCc2ccc(OC)cc2)NC1c1cccc(Cl)c1 (configuration not stated),x,+,30,x,x,x
CO[C@@H]1CN(C)C(=O)c2ccc(NC(=O)Nc3ccc(Cl)cc3)cc2OC[C@H](C)N(C(=O)Nc2c(C)noc2C)C[C@@H]1C,7,-5,x,x,x,x
C[C@H](NC(=O)C[C@H]1C[C@@H]2c3cc(NS(=O)(=O)c4ccc(F)cc4)ccc3O[C@@H]2[C@H](CO)O1)c1ccccc1,-2,-6,-11[16.7 µM],x,1[16.7 µM],x
CCO[C@H]1OC(C(N)=O)=C[C@@H](c2coc3ccccc3c2=O)[C@@H]1CCCO,2,30,5,-25,-10,6
CCOC(=O)c1c(-c2ccccc2)csc1NC(=O)CSc1nnnn1C,6,-17,u,-3,-3,-3
C[C@@H]1CN(C)C(=O)c2cc(N)ccc2O[C@@H]1CN(C)C(=O)OC(C)(C)C,x,-5,x,x,x,x
COc1cc(OCC(=O)NC(C)C)cc2c1C(=O)O[C@@H](C)CCCC(=O)CCCCC2,2,-1,73*,-4,-2,-3
COCC(=O)Nc1ccc2c(c1)C(=O)N(C)C[C@@H](OC)[C@H](C)CN(C(=O)CC1CC1)[C@@H](C)CO2,54,-1,11[16.7 µM],x,-9[16.7 µM],x
COc1cccc(-c2ccc3c(c2)[C@@H]2[C@@H](CCN2C(=O)C2CCCC2)[C@H](CO)N3)c1,x,8,x,x,x,x
C[C@@H]1CN([C@H](C)CO)C(=O)c2cc(C#CC3(O)CCCC3)cnc2O[C@H]1CN(C)S(=O)(=O)c1ccccc1,-1,8,21[16.7 µM],x,-3[16.7 µM],x
COc1ccc2c3c(n(C)c2c1)[C@H](CO)N(C(=O)c1ccc(F)cc1)CC31CCN(CC2CCOCC2)CC1,x,-2,2[16.7 µM],x,x,x
